Laboratory results published in ChEMBL document CHEMBL1142327, “2-Amino-N-pyrimidin-4-ylacetamides as A2A receptor antagonists: 2. Reduction of hERG activity, observed species selectivity, and structure-activity relationships” (J Med Chem, 2008).
Active and inactive are the calls of the source. No cut-off for these calls is given here.

What was measured:
[1] = target: Adenosine receptor A2a (Homo sapiens, UniProt P29274); assay: Displacement of [3H]-ZM 241385 from human adenosine A2A receptor expressed in HEK293 cell membrane; type: cell membranes
Sequence of Adenosine receptor A2a (Homo sapiens, UniProt P29274) (P29274 whole entry): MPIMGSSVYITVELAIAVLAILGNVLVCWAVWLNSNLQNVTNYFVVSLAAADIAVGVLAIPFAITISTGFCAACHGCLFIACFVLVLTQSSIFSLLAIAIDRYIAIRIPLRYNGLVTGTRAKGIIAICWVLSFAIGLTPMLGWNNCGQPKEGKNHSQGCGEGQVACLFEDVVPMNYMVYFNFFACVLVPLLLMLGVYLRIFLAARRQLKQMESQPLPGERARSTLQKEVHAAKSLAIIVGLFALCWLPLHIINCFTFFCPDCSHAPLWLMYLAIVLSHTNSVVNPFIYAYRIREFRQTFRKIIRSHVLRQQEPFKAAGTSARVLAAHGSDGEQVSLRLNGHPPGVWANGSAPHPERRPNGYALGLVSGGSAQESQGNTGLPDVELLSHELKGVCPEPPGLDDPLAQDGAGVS

[2] = target: T1, Adenosine receptor A1 (Homo sapiens, UniProt P30542); assay: Displacement of [3H]-DPCPX from human adenosine A1 receptor expressed in HEK293 cell membrane; type: cell membranes
T1 sequence (P30542 whole entry): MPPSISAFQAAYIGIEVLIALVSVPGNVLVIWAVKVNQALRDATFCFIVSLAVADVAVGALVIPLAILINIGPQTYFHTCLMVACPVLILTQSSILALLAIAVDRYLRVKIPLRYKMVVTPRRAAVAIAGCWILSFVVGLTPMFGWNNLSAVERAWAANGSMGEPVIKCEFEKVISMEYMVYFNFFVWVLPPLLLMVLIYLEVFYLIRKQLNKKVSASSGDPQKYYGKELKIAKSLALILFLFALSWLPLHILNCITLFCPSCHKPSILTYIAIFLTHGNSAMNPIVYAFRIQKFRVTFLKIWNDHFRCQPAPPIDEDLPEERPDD
How it was run: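 Flp-In HEK293 cell line stably expressing the human receptor, crude membranes used at 1–2 µg protein. Pre-incubated 30 min at room temperature with 10 µg/mL adenosine deaminase. Then incubated 90 min with 1.0 nM [3H]-DPCPX and graded competitor in 50 mM Tris-HCl pH 7.4, 1 mM EDTA, 10 mM MgCl2. Nonspecific binding defined with 1 µM DPCPX. Separated by filtration on GF/C, counted by scintillation. Ki from IC50 via Cheng-Prusoff. Mean of at least two runs.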

[3] = species on record: Homo sapiens; assay: Selectivity ratio of Ki for human adenosine A1 receptor to Ki for human adenosine A2A receptor
How it was run: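 Stably transfected Flp-In HEK293 membranes with human A1 or A2A receptors (1–2 µg protein) were preincubated 30 min at room temp with adenosine deaminase. They were then incubated 90 min with competitor and 1.0 nM [3H]-DPCPX (A1) or 2.0 nM [3H]-ZM241385 (A2A). Nonspecific binding used 1 µM DPCPX or CGS15943. Filtration and scintillation counting followed. […] Ratio is A1 Ki/A2A Ki.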

[4] = target: Adenosine receptor A2a (Rattus norvegicus, UniProt P30543); assay: Displacement of [3H]-ZM 241385 from rat adenosine A2A receptor expressed in CHO cell membrane; type: cell membranes
Sequence of Adenosine receptor A2a (Rattus norvegicus, UniProt P30543) (P30543 whole entry): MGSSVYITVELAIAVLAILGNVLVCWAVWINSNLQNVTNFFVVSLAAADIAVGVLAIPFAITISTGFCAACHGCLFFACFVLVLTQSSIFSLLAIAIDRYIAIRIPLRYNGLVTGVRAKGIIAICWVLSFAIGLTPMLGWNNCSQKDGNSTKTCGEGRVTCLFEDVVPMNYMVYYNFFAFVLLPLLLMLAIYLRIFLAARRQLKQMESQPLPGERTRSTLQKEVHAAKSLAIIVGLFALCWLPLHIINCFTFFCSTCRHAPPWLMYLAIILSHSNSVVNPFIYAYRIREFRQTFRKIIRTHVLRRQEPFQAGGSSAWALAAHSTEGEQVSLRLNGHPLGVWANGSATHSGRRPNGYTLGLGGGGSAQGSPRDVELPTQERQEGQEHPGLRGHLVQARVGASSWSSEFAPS

[5] = test system: Rattus norvegicus; assay: Effect on haloperidol-induced catalepsy in Wistar rat at 30 mg/kg, po after 2 hrs; type: functional, organism-based; parameters: dose 30 mg/kg
How it was run: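 Male Wistar rats, ∼220 g, habituated 1 week, 24 per experiment. Oral dose of 30 mg/kg in 5% cremophor/sterile water (5 mL/kg) 2 h before testing, haloperidol 1.5 mg/kg ip 1 h before. Bar test: forepaws placed on 8.0 cm bar, three 30 s trials 3 min apart. Descent latency averaged per rat and compared with vehicle, p < 0.05.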

[6] = target: Voltage-gated inwardly rectifying potassium channel KCNH2 (Homo sapiens, UniProt Q12809); assay: Inhibition of human ERG potassium current expressed in HEK293 cells by patch-clamp technique
Sequence of Voltage-gated inwardly rectifying potassium channel KCNH2 (Q12809 whole entry): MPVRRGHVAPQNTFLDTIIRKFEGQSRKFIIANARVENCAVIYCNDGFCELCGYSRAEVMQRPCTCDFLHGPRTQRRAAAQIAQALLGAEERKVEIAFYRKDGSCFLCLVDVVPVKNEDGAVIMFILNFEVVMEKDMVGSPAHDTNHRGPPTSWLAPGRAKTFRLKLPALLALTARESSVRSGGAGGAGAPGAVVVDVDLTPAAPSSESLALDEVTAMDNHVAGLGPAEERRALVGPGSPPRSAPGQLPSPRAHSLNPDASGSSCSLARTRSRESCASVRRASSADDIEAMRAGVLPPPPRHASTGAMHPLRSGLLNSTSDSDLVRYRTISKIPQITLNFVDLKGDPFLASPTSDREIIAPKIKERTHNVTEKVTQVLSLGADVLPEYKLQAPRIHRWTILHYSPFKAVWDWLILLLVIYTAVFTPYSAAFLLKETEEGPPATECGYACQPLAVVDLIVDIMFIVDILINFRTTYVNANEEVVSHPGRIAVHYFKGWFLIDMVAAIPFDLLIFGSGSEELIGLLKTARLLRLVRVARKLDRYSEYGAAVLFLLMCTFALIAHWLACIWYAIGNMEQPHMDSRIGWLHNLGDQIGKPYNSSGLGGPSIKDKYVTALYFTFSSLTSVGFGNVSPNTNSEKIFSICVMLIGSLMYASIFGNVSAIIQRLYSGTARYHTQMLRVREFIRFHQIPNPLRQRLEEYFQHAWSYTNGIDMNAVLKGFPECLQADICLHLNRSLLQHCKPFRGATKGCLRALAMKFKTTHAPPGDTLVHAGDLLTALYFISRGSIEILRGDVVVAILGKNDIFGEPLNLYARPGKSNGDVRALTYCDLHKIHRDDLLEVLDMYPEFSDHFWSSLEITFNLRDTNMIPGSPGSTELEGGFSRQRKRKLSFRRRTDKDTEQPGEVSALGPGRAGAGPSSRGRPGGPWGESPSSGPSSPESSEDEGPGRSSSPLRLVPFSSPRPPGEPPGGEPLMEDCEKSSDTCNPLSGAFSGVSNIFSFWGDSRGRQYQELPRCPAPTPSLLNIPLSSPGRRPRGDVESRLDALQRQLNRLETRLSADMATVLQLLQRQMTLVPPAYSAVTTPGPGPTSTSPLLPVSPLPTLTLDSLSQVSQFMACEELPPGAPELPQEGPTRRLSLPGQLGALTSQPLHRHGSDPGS

[7] = Drug level in Wistar rat brain at 30 mg/kg, po after 2 hrs; type: ADME, organism-based; parameters: dose 30 mg/kg, route oral; details: read-out: Drug uptake
How it was run: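 Male Wistar rats, ∼220 g. Oral dose of 30 mg/kg in 5% cremophor in sterile water (5 mL/kg), with haloperidol 1.5 mg/kg ip 1 h before the bar test. Brain collected 2 h after dosing. Half-brain homogenates centrifuged, supernatant analysed by LC-MS/MS (positive ESI, MRM). Quantified against brain-matrix calibration standards by internal-standard peak-area ratio on a 1/x-weighted linear curve.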

[8] = target: Cytochrome P450 2D6 (Homo sapiens, UniProt P10635); assay: Inhibition of CYP2D6; type: ADME
Sequence of Cytochrome P450 2D6 (P10635 whole entry): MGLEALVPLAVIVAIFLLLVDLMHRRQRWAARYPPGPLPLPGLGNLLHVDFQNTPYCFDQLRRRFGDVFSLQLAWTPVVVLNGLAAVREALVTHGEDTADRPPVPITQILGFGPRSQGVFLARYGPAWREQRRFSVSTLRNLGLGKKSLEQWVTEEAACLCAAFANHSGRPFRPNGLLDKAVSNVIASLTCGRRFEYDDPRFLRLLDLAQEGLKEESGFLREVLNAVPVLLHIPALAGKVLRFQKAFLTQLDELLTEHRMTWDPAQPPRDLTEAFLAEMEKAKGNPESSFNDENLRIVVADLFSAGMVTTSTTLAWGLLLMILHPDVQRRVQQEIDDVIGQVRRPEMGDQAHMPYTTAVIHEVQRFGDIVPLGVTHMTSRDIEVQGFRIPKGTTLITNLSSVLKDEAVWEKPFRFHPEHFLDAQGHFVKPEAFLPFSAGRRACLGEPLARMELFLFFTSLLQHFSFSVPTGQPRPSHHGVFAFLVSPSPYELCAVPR

[9] = target: Cytochrome P450 3A4 (Homo sapiens, UniProt P08684); assay: Inhibition of CYP3A4; type: ADME
Sequence of Cytochrome P450 3A4 (P08684 whole entry): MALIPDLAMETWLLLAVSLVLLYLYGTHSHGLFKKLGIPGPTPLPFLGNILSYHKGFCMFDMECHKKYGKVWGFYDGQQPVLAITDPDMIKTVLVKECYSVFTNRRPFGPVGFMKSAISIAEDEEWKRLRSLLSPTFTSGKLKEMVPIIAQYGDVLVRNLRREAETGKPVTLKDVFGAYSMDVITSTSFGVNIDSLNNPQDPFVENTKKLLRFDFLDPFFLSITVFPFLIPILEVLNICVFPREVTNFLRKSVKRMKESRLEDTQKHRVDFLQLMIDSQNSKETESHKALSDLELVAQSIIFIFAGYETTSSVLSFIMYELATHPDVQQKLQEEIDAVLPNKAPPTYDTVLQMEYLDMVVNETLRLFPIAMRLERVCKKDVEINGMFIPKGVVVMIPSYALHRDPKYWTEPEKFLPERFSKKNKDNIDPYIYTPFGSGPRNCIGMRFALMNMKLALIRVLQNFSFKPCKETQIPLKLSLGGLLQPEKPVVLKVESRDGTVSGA

Compound | Ki [1] | Ki [2] | Ratio Ki [3] | Ki [4] | Activity [5] | IC50 [6] | concentration at 2 h [7] | Inhibition [8] | Inhibition [9]
Cc1cc(C)n(-c2cc(NC(=O)CN3CCCC3)nc(-c3ccc(C)o3)n2)n1 | 0.0086 µM | 0.347 µM | 40 |  |  |  |  |  | 
Cc1cc(C)n(-c2cc(NC(=O)CN3CCC[C@@H](CN(C)C)C3)nc(-c3ccc(C)o3)n2)n1 | 0.0015 µM | 0.071 µM | 47 | 0.014 µM |  |  |  |  | 
CCN[C@@H]1CCN(CC(=O)Nc2cc(-n3nc(C)cc3C)nc(-c3ccc(C)o3)n2)C1 | 0.0038 µM | 0.27 µM | 71 |  |  |  |  |  | 
Cc1cc(C)n(-c2cc(NC(=O)CCN(C)C)nc(-c3ccc(C)o3)n2)n1 | 0.0021 µM | 0.21 µM |  | 0.043 µM |  |  |  |  | 
Cc1cc(C)n(-c2cc(NC(=O)CN3CC[C@H](N(C)C)C3)nc(-c3ccc(C)o3)n2)n1 | 0.0037 µM | 0.94 µM | 254 | 0.16 µM | Active | 0.6 µM | 1900 ng/g |  | 
Cc1cc(C)n(-c2cc(NC(=O)CN3CCC(CN(C)C)CC3)nc(-c3ccc(C)o3)n2)n1 | 0.0029 µM | 0.38 µM | 131 | 0.025 µM |  | 1.67 µM |  |  | 
Cc1cc(C)n(-c2cc(NC(=O)CN3CCOCC3)nc(-c3ccc(C)o3)n2)n1 | 0.0057 µM | 0.5 µM | 88 | 0.43 µM |  |  |  |  | 
Cc1cc(C)n(-c2cc(NC(=O)CN3CCN(C)CC3)nc(-c3ccc(C)o3)n2)n1 |  |  | 71 | 0.131 µM |  | 0.95 µM |  | Not Active | Not Active
Cc1cc(C)n(-c2cc(NC(=O)CN3CC[C@H](OC(C)C)C3)nc(-c3ccc(C)o3)n2)n1 | 0.086 µM | 2.3 µM | 27 |  |  |  |  |  | 
Cc1cc(C)n(-c2cc(NC(=O)CN3CC[C@@H](N(C)C)C3)nc(-c3ccc(C)o3)n2)n1 | 0.004 µM | 0.262 µM | 66 |  |  |  |  |  | 
CCN(CC)[C@H]1CCN(CC(=O)Nc2cc(-n3nc(C)cc3C)nc(-c3ccc(C)o3)n2)C1 | 0.0044 µM | 2.6 µM | 591 | 0.155 µM |  |  |  |  | 
CCN[C@H]1CCN(CC(=O)Nc2cc(-n3nc(C)cc3C)nc(-c3ccc(C)o3)n2)C1 | 0.0025 µM | 0.37 µM | 148 | 0.037 µM |  | 0.42 µM |  |  | 
Cc1cc(C)n(-c2cc(NC(=O)CN3CCCOCC3)nc(-c3ccc(C)o3)n2)n1 | 0.006 µM | 0.63 µM | 105 | 0.23 µM |  |  |  |  | 
Cc1cc(C)n(-c2cc(NC(=O)CC3CCN(C)CC3)nc(-c3ccc(C)o3)n2)n1 | 0.0054 µM | 1.02 µM |  | 0.103 µM |  |  |  |  | 
Cc1cc(C)n(-c2cc(NC(=O)CN3CCC[C@H](CN(C)C)C3)nc(-c3ccc(C)o3)n2)n1 | 0.01 µM | 0.89 µM | 89 | 0.087 µM |  |  |  |  | 
CC(=O)N1CCN(CC(=O)Nc2cc(-n3nc(C)cc3C)nc(-c3ccc(C)o3)n2)CC1 | 0.0036 µM | 0.54 µM | 150 | 0.17 µM |  |  |  |  | 
COC1CCN(CC(=O)Nc2cc(-n3nc(C)cc3C)nc(-c3ccc(C)o3)n2)CC1 | 0.015 µM | 1.21 µM | 81 | 1.6 µM |  |  |  |  | 
Cc1cc(C)n(-c2cc(NC(=O)CN3CC[C@@H](CN(C)C)C3)nc(-c3ccc(C)o3)n2)n1 | 0.0021 µM | 0.22 µM |  | 0.0278 µM |  |  |  |  | 
Cc1cc(C)n(-c2cc(NC(=O)CN3CCCN(C)CC3)nc(-c3ccc(C)o3)n2)n1 | 0.01 µM | 2.1 µM | 210 | 0.0467 µM |  | 0.285 µM |  |  | 
Cc1cc(C)n(-c2cc(NC(=O)CCN3CC[C@H](N(C)C)C3)nc(-c3ccc(C)o3)n2)n1 | 0.0024 µM | 0.63 µM | 263 | 0.041 µM | Active | 2.28 µM | 250 ng/g |  | 
CCN1CCN(CC(=O)Nc2cc(-n3nc(C)cc3C)nc(-c3ccc(C)o3)n2)CC1 | 0.011 µM | 1.88 µM | 171 | 0.27 µM |  |  |  |  | 
Cc1cc(C)n(-c2cc(NC(=O)CN3CC[C@H](CN(C)C)C3)nc(-c3ccc(C)o3)n2)n1 | 0.011 µM | 0.55 µM |  | 0.034 µM |  |  |  |  | 
